The results in this text go back to ChEMBL document CHEMBL3872271, “Identification and validation of small molecule modulators of the NusB-NusE interaction” (Bioorg Med Chem Lett, 2017).

For assay [1], the system named is Bacillus subtilis. The assay can be described thus: Inhibition of Bacillus subtilis full length NusB/GST-tagged NusE interaction at 25 uM preincubated with NusE for 15 mins followed by incubation with NusB for 1 hr by ELISA. The method, boiled down:
(§1)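 Wells coated overnight at 4 °C with purified full-length B. subtilis NusB (250 nM in PBS), then blocked with 1% BSA/PBS for 2 h at RT. Inhibitor preincubated with GST-NusE (200 nM) for 15 min at 37 °C, then added to wells for 1 h at RT. Bound NusE detected with rabbit anti-GST (1:2000), goat anti-rabbit HRP (1:2000) and TMB (6 min, 37 °C), read at OD 600 nm.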

Assay [2] is described as follows: Inhibition of Bacillus subtilis full length NusB/GST-tagged NusE preincubated with NusE for 15 mins followed by incubation with NusB for 1 hr by ELISA. In outline: as §1
The next assay has as its system Escherichia coli. The assay can be described thus: Growth inhibition of Escherichia coli DH5alpha at 200 uM measured every 10 mins for 16 hrs. Type of assay: functional. Particulars: DH5[alpha], read-out: GI. The method, boiled down:
(§2)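 Cells grown at 37 °C in LB with shaking to OD 0.6–0.7 AU, then added to LB containing compound (50 mM DMSO stocks, serially diluted to 200 μM). Plates incubated at 37 °C, 200 rpm. OD600 was read every 10 min for 16 h with LB as blank. Triplicates, with growth compared to cells given equal DMSO.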

Assay [3] deals with Bacillus subtilis. The assay can be described thus: Growth inhibition of Bacillus subtilis at 200 uM measured every 10 mins for 16 hrs. The settings on record: read-out: GI. The class given is functional. The method, boiled down: as §2

`CCNC(=O)Nc1ccc(OCCCCOc2ccc(NC(=O)NCC)cc2)cc1` came in with an inhibition in the assay with Bacillus subtilis [1] of 52%. This compound also had an IC50 in assay [2] of 19.8 µM. Also, in the assay with Escherichia coli, the inhibition of growth at 200 µM was found to be 17%.
With H-YDHRLLDQS-NH2, it took 71 µM to reach half-maximal inhibition in assay [2] (IC50).
On to `COc1ccc(/C=C/C(=O)c2ccc(OC)c(OC)c2)c(OC)c1`, for which the inhibition in the assay on Bacillus subtilis [1] came to 48%.
`COc1cc(/C=N/NC(=O)CCc2ccc(O)cc2)cc(OC)c1OC` had an inhibition with Bacillus subtilis [1] of 5%. Moreover, the inhibition of growth at 200 µM turned out to be 10% with Escherichia coli and 44% in the assay with Bacillus subtilis [3].
In the case of `O=[N+]([O-])c1ccc(OCC(O)CNCCNc2nccc(C(F)(F)F)n2)cc1` (racemic), the inhibition of growth at 200 µM in the assay on Escherichia coli came to 11%; in the assay with Bacillus subtilis [3], 19%.
Turning to `COc1ccc(-c2cc(-c3ccc(OC)c(OC)c3)nc(NS(=O)(=O)c3ccc(N)cc3)n2)c(OC)c1`, in the assay with Bacillus subtilis [1], the inhibition came out at 3%.
In the assay on Bacillus subtilis [1], `COc1ccc(-c2cc(-c3ccc(OC)c(OC)c3)nc(NS(=O)(=O)c3ccc(NC(C)=O)cc3)n2)c(OC)c1` showed an inhibition of 88%. The compound also showed an IC50 in assay [2] of 6.1 µM. The inhibition of growth at 200 µM with Escherichia coli came to 21%; in the assay with Bacillus subtilis [3], 9%.
`Oc1ccccc1CNc1ccc(OCCCCOc2ccc(NCc3ccccc3O)cc2)cc1` registered an inhibition in the assay with Bacillus subtilis [1] of 45%. The midpoint of inhibition in assay [2], the IC50, lay at 210 µM.
